In ChEMBL document CHEMBL3745714, “Fragment-based drug discovery of potent and selective MKK3/6 inhibitors” (Bioorg Med Chem Lett, 2016):

Columns and labels:
[1] = biological target: T1, Dual specificity mitogen-activated protein kinase kinase 3 (Homo sapiens, UniProt P46734); assay: Inhibition of MKK3 (unknown origin) using [gamma-33P]-ATP after 20 mins by radiometric assay
T1 sequence (P46734 whole entry): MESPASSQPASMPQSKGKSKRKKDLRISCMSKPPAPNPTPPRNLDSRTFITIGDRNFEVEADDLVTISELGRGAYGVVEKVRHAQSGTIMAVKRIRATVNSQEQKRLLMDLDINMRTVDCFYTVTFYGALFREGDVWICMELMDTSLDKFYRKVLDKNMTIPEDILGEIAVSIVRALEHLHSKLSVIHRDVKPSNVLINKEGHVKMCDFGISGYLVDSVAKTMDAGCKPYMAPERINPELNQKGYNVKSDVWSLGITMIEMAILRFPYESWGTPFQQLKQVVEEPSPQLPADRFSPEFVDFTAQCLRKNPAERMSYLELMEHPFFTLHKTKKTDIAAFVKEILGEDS

[2] = biological target: T1, Dual specificity mitogen-activated protein kinase kinase 3; assay: Binding affinity to MKK3 (unknown origin) by surface plasmon resonance assay
[3] = biological target: T2, Dual specificity mitogen-activated protein kinase kinase 6 (Homo sapiens, UniProt P52564); assay: Inhibition of MKK6 (unknown origin) using [gamma-33P]-ATP after 20 mins by radiometric assay
T2 sequence (P52564 whole entry): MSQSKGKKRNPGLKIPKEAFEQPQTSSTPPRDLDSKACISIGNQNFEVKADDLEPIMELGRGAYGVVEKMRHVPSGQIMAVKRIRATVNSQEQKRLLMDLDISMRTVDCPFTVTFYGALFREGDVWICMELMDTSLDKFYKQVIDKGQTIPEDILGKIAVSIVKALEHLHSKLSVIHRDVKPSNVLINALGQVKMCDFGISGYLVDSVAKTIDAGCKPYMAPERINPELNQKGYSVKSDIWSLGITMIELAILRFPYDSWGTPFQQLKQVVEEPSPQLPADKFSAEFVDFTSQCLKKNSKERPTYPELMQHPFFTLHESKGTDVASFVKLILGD

[4] = organism: Homo sapiens; assay: Selectivity ratio of IC50 for MKK3 (unknown origin) to IC50 for JNK1 (unknown origin)
[5] = organism: Homo sapiens; assay: Selectivity ratio of IC50 for MKK3 (unknown origin) to IC50 for MEK2 (unknown origin)
[6] = organism: Homo sapiens; assay: Selectivity ratio of IC50 for MKK3 (unknown origin) to IC50 for MLK3 (unknown origin)
[7] = organism: Homo sapiens; assay: Selectivity ratio of IC50 for MKK3 (unknown origin) to IC50 for ASK1 (unknown origin)
[8] = biological target: Mitogen-activated protein kinase 14 (Homo sapiens, UniProt Q16539); assay: Inhibition of p38alpha phosphorylation in human TNFalpha-stimulated U937 cells treated 1 hr before by ELISA; type: cell-based, U-937
Sequence of Mitogen-activated protein kinase 14 (Q16539 whole entry): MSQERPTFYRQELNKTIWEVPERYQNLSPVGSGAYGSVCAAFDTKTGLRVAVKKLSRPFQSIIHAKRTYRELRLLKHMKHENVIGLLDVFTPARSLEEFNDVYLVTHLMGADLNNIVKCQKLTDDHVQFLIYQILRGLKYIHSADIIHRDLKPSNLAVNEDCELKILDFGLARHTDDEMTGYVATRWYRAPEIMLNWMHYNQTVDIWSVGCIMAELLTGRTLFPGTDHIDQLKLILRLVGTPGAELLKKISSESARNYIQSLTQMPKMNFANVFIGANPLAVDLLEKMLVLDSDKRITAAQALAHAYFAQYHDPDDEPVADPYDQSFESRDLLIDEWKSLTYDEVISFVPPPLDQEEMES
Summary of the method: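 U937 human leukemic monocytes were pre-treated with compound across a dose range for one hour, then stimulated with TNFα. Phospho-p38α was quantified by ELISA, and IC50 was taken from the dose-response.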

[9] = organism: Homo sapiens; assay: Selectivity ratio of IC50 for MKK3 (unknown origin) to IC50 for MKK6 (unknown origin)
[10] = organism: Homo sapiens; assay: Selectivity ratio of IC50 for MKK3 (unknown origin) to IC50 for p38gamma (unknown origin)
[11] = organism: Homo sapiens; assay: Selectivity ratio of IC50 for MKK3 (unknown origin) to IC50 for p38alpha (unknown origin)
[12] = organism: Homo sapiens; assay: Selectivity ratio of IC50 for MKK3 (unknown origin) to IC50 for JNK2 (unknown origin)
[13] = organism: Homo sapiens; assay: Selectivity ratio of IC50 for MKK3 (unknown origin) to IC50 for ERK1 (unknown origin)
[14] = organism: Homo sapiens; assay: Selectivity ratio of IC50 for MKK3 (unknown origin) to IC50 for TAK1 (unknown origin)
[15] = organism: Homo sapiens; assay: Selectivity ratio of IC50 for MKK3 (unknown origin) to IC50 for ERK2 (unknown origin)
[16] = organism: Homo sapiens; assay: Selectivity ratio of IC50 for MKK3 (unknown origin) to IC50 for MEK1 (unknown origin)

SMILES | IC50 [1] [µM] | Kd [2] [µM] | IC50 [3] [µM] | Ratio IC50 [4] | Ratio IC50 [5] | Ratio IC50 [6] | Ratio IC50 [7] | IC50 [8] [µM] | Ratio IC50 [9] | Ratio IC50 [10] | Ratio IC50 [11] | Ratio IC50 [12] | Ratio IC50 [13] | Ratio IC50 [14] | Ratio IC50 [15] | Ratio IC50 [16]
NC(=O)c1nnc2ccccc2c1N | 37 | 2 | 16 | – | – | – | – | – | – | – | – | – | – | – | – | –
NC(=O)c1nc(-c2ccccc2)ccc1N | 4.2 | – | – | – | – | – | – | – | – | – | – | – | – | – | – | –
NC(=O)c1nc(-c2ccncc2)c2ccccn12 | 0.15 | – | – | – | – | – | – | – | – | – | – | – | – | – | – | –
NC(=O)c1nc(-c2ccns2)c2ccccn12 | 0.004 | – | – | > 100 | > 100 | > 100 | > 100 | 0.73 | 12 | > 100 | > 100 | > 100 | > 100 | 23 | > 100 | 86
CNc1ccc(-c2ccncc2)nc1C(N)=O | 0.004 | – | – | > 100 | > 100 | > 100 | > 100 | 2.7 | < 9 | > 100 | > 100 | > 100 | > 100 | > 100 | > 100 | > 100
NC(=O)c1nc(-c2ccncc2)ccc1N | 0.03 | – | – | – | – | – | – | – | – | – | – | – | – | – | – | –
